Experimental data published in publication PMC9128166 (Cancer Science, 2022).
Values joined by “and” are separate entries in the source; they are usually repeats but may differ in a detail not shown here. Identical values can stand only once. “Also recorded” adds a separate entry of the source. Like-named read-outs stand apart in the source and are kept apart here.

Assays:
[1] = Plasma pharmacokinetics of parsaclisib, cycle 1 day 15; assay type: in vivo, Japanese patients; conditions: for Vd/F: Vz/F
[2] = Urine pharmacokinetics of parsaclisib, cycle 1 day 15; assay type: in vivo, Japanese patients
phospho‐AKT = conditions: read-out: calculated in vitro IC90 for phospho‐AKT inhibition; measure of PI3K pathway pharmacodynamic activity; ref not given; cited from earlier work
[3] = Dose-limiting toxicity / MTD, 3 + 3 dose escalation and expansion; assay type: in vivo, Japanese patients
In short: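 Oral test compound in Japanese patients: once daily for 8 weeks, then the same dose weekly; starting dose 10 mg QD. Patients were hospitalised for the 28-day DLT period. DLTs were graded by NCI CTCAE v4.03. MTD was one level below the dose with DLT in ≥2 of 6 patients, with 3 added patients to confirm.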

[4] = test system: plasma proteins associated with PI3Kδ inhibition; test: Plasma proteomic pharmacodynamic biomarkers; assay type: in vivo, Japanese patients
[5] = test system: relapsed or refractory diffuse large B‐cell lymphoma; test: Investigator-assessed response; assay type: in vivo, Japanese patients
In short: (§1)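 Investigator-assessed response by Lugano criteria in the full analysis set (all treated patients). Patients received 10 or 20 mg QD orally for 8 weeks, then the same dose QW. CT, FDG-PET or PET-CT was chosen by subtype, using the same technique as at screening. Scans ran every 8 weeks through week 24, every 12 weeks through week 96, then every 24 weeks until progression.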

[6] = Parsaclisib exposure and patient disposition; assay type: in vivo, Japanese patients
In short: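 Safety population: all enrolled patients given ≥1 dose. Regimen was 10 or 20 mg QD for 8 weeks, then QW, until progression, death, unacceptable toxicity or consent withdrawal. AEs were graded by NCI CTCAE v4.03. Treatment duration (d) = last dose − first dose + 1. QW-period duration (wk) = ceiling[(last dose − first QW dose + 1)/7]. Interruptions and reductions were tallied by dosing period.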

[7] = cited from earlier work
[8] = assay type: in vivo, Japanese patients
[9] = test system: relapsed or refractory follicular lymphoma; test: Investigator-assessed response; assay type: in vivo, Japanese patients
In short: as §1

[10] = 10 mg QD, cycle 1 day 15, n 3, mean ± SD
[11] = 20 mg QD, cycle 1 day 15, n 11, mean ± SD
[12] = previous studies, patients with NHL
[13] = Any postbaseline abnormality, N = 17
[14] = Worst grade postbaseline Grade 3, N = 17
[15] = Worst grade postbaseline Grade 4, N = 17
[16] = among 16 patients with grade 0 at baseline

SMILES: CCOc1c([C@H](C)n2nc(C)c3c(N)ncnc32)cc(Cl)c(F)c1[C@@H]1CNC(=O)C1 [parsaclisib]
- Accumulation ratio [1, 10]: 1.4 ± 0.2 (1.4, 17.1)
- CLss/F [1, 10]: 1.8 ± 0.6 (1.75, 30.9) L/h
- Cmin [1, 10]: 227 ± 83.2 nM and 227 ± 83.2 (215, 36.6) nM
- Tmax ([1]; 10 mg QD, cycle 1 day 15, n 3, median (range)): 1.0 (0.5–2.0) h
- Accumulation ratio [1, 11]: 1.2 ± 0.1 (1.2, 11.3)
- CLss/F [1, 11]: 2.3 ± 0.75 (2.2, 32.9) L/h
- Cmin [1, 11]: 303 ± 155 nM and 303 ± 155 (271, 51.0) nM
- CLss/F ([1]; Total (10 and 20 mg QD), cycle 1 day 15, n 14, mean ± SD): 2.2 ± 0.7 L/h and 2.2 ± 0.7 (2.1, 32.8) L/h
- AUC ([1]; human, plasma, oral, 10 mg): 12.5 µM·h
- Cmax ([1]; human, plasma, oral, 10 mg): 1440 ± 502 nM
- Tmax ([1]; human, plasma, oral, 10 mg, Tmax, 10 mg QD, cycle 1 day 15, n 3, median (range)): 0.97 h
- Vd/F ([1]; human, plasma, oral, 10 mg, 10 mg QD, cycle 1 day 15, n 3, mean ± SD): 31.3 ± 9.8 L
- half-life ([1]; human, plasma, oral, 10 mg, t½, 10 mg QD, cycle 1 day 15, n 3, mean ± SD): 12.6 ± 4.6 h
- AUC ([1]; human, plasma, oral, 20 mg): 20.5 µM·h
- Cmax ([1]; human, plasma, oral, 20 mg): 2630 ± 530 nM
- Tmax ([1]; human, plasma, oral, 20 mg, Tmax, 20 mg QD, cycle 1 day 15, n 11, median (range)): 0.55 h
- Vd/F ([1]; human, plasma, oral, 20 mg, 20 mg QD, cycle 1 day 15, n 11, mean ± SD): 31.1 ± 10.2 L
- half-life ([1]; human, plasma, oral, 20 mg, t½, 20 mg QD, cycle 1 day 15, n 11, mean ± SD): 9.8 ± 2.8 h
- half-life ([1]; human, plasma, oral, steady‐state geometric mean t½, overall, dose‐independent): 9.9 h
- Fe,0-8h (unchanged parsaclisib recovered in urine) ([2]; Total, cycle 1 day 15, n 14, mean ± SD (text: mean (range))): 12.1 (5.4–20.4) %
- CL renal ([2]; human, urine, oral): 6.67 mL/min
- IC90 (phospho‐AKT): 40 nM
- MTD ([3]; 20 mg QD for 8 weeks followed by 20 mg QW): not considered to have exceeded the MTD; also recorded: the criteria for MTD was not exceeded
- DLTs during dose expansion ([3]; 20‐mg dose level, QD schedule): grade 3 febrile neutropenia on day 28 and grade 4 neutropenia on day 14 (each in 1 patient); also recorded: two DLTs occurred in one patient each
- DLTs during the 28‐day DLT observation period ([3]; dose‐escalation phase, 10‐mg (n = 3) or 20‐mg (n = 3) dose level): No DLTs
- parsaclisib‐responsive proteins after transition to QW dosing ([4]; 10 mg or 20 mg QW, weeks 12 and 24): reverted partially or completely to baseline expression levels
- plasma proteins significantly changed following 4 weeks or 8 weeks of QD parsaclisib dosing ([4]; FL and MZL (n = 11), approximately 1000 proteins analysed): 23 plasma proteins
- BOR, CMR/CR ([5]; DLBCL (n = 6)): 0 (0.0) n (%)
- BOR, NMR/SD ([5]; DLBCL (n = 6)): 1 (16.7) n (%)
- BOR, PMD/PD ([5]; DLBCL (n = 6)): 3 (50.0) n (%)
- BOR, PMR/PR ([5]; DLBCL (n = 6)): 1 (16.7) n (%)
- Objective response ([5]; DLBCL (n = 6)): 1 (16.7) n (%)
- BOR, Not assessed ([5]; DLBCL (n = 6), no postbaseline response data available): 1 (16.7) n (%)
- ORR ([5]; DLBCL, 1 of 6 patients (partial response)): 16.7%
- observed PFS ([5]; one responder with DLBCL): 13.8 months
- observed response duration ([5]; one responder with DLBCL): 12.2 months
- Patients with dose interruption ([6]; 10 mg QD + 10 mg QW (n = 3)): 2 (66.7) n (%)
- Patients with dose reduction ([6]; 10 mg QD + 10 mg QW (n = 3)): 1 (33.3) n (%)
- Patients with dose interruption ([6]; 20 mg QD + 20 mg QW (n = 14)): 8 (57.1) n (%)
- Patients with dose reduction ([6]; 20 mg QD + 20 mg QW (n = 14)): 4 (28.6) n (%)
- patients who discontinued treatment due to AEs / TEAEs ([6]; 2 of 17 patients (varicella zoster infection, pyrexia)): 11.8%
- patients requiring a dose reduction ([6]; 5 of 17 patients): 29.4%
- patients remaining on study treatment at data cut‐off ([6]; 6 of 17 patients): 35.3%
- patients requiring a dose interruption during the treatment period ([6]; 10 of 17 patients): 58.8%
- Patients with dose interruption ([6]; Total (N = 17)): 10 (58.8) n (%)
- Patients with dose reduction ([6]; Total (N = 17)): 5 (29.4) n (%)
- decreases in neutrophil count to grade 3 or 4 ([7]; previous studies, patients with FL or MZL): 13–14%
- ALT elevation [7, 12]: 13–26%
- AST elevation [7, 12]: 17–23%
- cough (TEAE) ([7]; primarily Western populations): 17–22%
- nausea (TEAE) ([7]; primarily Western populations): 14–26%
- pyrexia (TEAE) ([7]; primarily Western populations): 13–17%
- rash (TEAE) ([7]; primarily Western populations): 14–22%
- diarrhea (TEAE) ([7]; prior studies, primarily Western populations): 20–44%
- treatment‐emergent new or worsening decreased neutrophils to grade 3 or 4 ([8]; 5 of 17 patients, all during first 8 weeks): 29.4%
- Alanine aminotransferase (increased) [8, 13]: 7 (41.2) n (%)
- Albumin (decreased) [8, 13]: 9 (52.9) n (%)
- Alkaline phosphatase (increased) [8, 13]: 7 (41.2) n (%)
- Aspartate aminotransferase (increased) [8, 13]: 7 (41.2) n (%)
- Calcium (decreased) [8, 13]: 8 (47.1) n (%)
- Creatinine (increased) [8, 13]: 17 (100.0) n (%)
- Leukocytes (decreased) [8, 13]: 9 (52.9) n (%)
- Neutrophils (decreased) [8, 13]: 12 (70.6) n (%)
- Platelets (decreased) [8, 13]: 7 (41.2) n (%)
- Potassium (increased) [8, 13]: 5 (29.4) n (%)
- Sodium (decreased) [8, 13]: 5 (29.4) n (%)
- Alanine aminotransferase (increased) [8, 14]: 0 (0.0) n (%)
- Albumin (decreased) [8, 14]: 0 (0.0) n (%)
- Alkaline phosphatase (increased) [8, 14]: 0 (0.0) n (%)
- Aspartate aminotransferase (increased) [8, 14]: 0 (0.0) n (%)
- Calcium (decreased) [8, 14]: 0 (0.0) n (%)
- Creatinine (increased) [8, 14]: 0 (0.0) n (%)
- Leukocytes (decreased) [8, 14]: 0 (0.0) n (%)
- Neutrophils (decreased) [8, 14]: 4 (23.5) n (%)
- Platelets (decreased) [8, 14]: 0 (0.0) n (%)
- Potassium (increased) [8, 14]: 0 (0.0) n (%)
- Sodium (decreased) [8, 14]: 0 (0.0) n (%)
- Alanine aminotransferase (increased) [8, 15]: 0 (0.0) n (%)
- Albumin (decreased) [8, 15]: 0 (0.0) n (%)
- Alkaline phosphatase (increased) [8, 15]: 0 (0.0) n (%)
- Aspartate aminotransferase (increased) [8, 15]: 0 (0.0) n (%)
- Calcium (decreased) [8, 15]: 0 (0.0) n (%)
- Creatinine (increased) [8, 15]: 0 (0.0) n (%)
- Leukocytes (decreased) [8, 15]: 0 (0.0) n (%)
- Neutrophils (decreased) [8, 15]: 1 (5.9) n (%)
- Platelets (decreased) [8, 15]: 0 (0.0) n (%)
- Potassium (increased) [8, 15]: 0 (0.0) n (%)
- Sodium (decreased) [8, 15]: 0 (0.0) n (%)
- shifts to increased ALT, grade 1 [8, 16]: 5 patients
- shifts to increased ALT, grade 2 [8, 16]: 2 patients
- shifts to increased AST, grade 1 [8, 16]: 7 patients
- treatment‐emergent elevations of ALT or AST to grade 3 or 4 ([8]; human, in vivo): No treatment‐emergent worsening in aminotransferase elevations to grade 3 or 4; also recorded: no treatment‐emergent elevations of ALT or AST to grade 3 or 4
- elevation in ALT ([8]; shifts to grade 1 or 2): 41.2%
- elevation in AST ([8]; shifts to grade 1 or 2): 41.2%
- BOR, CMR/CR ([9]; FL (n = 9)): 2 (22.2) n (%)
- BOR, NMR/SD ([9]; FL (n = 9)): 0 (0.0) n (%)
- BOR, PMD/PD ([9]; FL (n = 9)): 0 (0.0) n (%)
- BOR, PMR/PR ([9]; FL (n = 9)): 7 (77.8) n (%)
- Objective response ([9]; FL (n = 9)): 9 (100.0) n (%)
- BOR, Not assessed ([9]; FL (n = 9), no postbaseline response data available): 0 (0.0) n (%)
- complete response ([9]; FL, 2 of 9 patients): 22.2%
- ORR ([9]; FL, 9 of 9 patients): 100%
- observed PFS ([9]; nine responders with FL): 1.9–17.5 months
